Source: ChEMBL document CHEMBL4138078, “Structure-based virtual screening and optimization of modulators targeting Hsp90-Cdc37 interaction” (Eur J Med Chem, 2017)
Activity calls are given as the source filed them. No cut-off for these calls is given here.

How the values were obtained:
Homo sapiens [1] = organism: Homo sapiens; assay: Inhibition of full length His-tagged HSP90/GST-tagged Cdc37 (unknown origin) interaction at 100 uM after 1 hr by HTRF assay relative to control
Method in brief: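 HTRF assay using His-tagged full-length Hsp90 and GST-tagged Cdc37 M, each 250 nM final, in PBS with an extra 400 mM KF, pH 7.4. Compound incubated 1 h at 37 °C. Anti-GST-Cryptate and anti-6His-XL665 then added, 0.5 h at 37 °C. Ex 320 nm; ratio = (665/620 nm) × 10000. No-compound negative control and reagent-only blank.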

Homo sapiens [2] = organism: Homo sapiens; assay: Inhibition of N-terminal GST-tagged HSP90/Cdc37 (unknown origin) interaction expressed in Escherichia coli preincubated with Cdc37 for 1 hr followed by addition to HSP90 by GST-pull down assay
Method in brief: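 Pull-down with 10 μg GST-Hsp90 N-terminal domain immobilised as bait on glutathione resin spin columns. Compound incubated with Cdc37 for 1 h at 37 °C, then added to the columns. Loading buffer 25 mM Tris, 0.15 M NaCl, pH 7.2; elution with extra 10 mM reduced glutathione; spins 1 min at 1,000 × g, 4 °C. Eluate analysed by SDS-PAGE and anti-GST/anti-His western blot.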

Heat shock protein HSP90 [3] = molecular target: T1, Heat shock protein HSP90 (Homo sapiens, UniProt P07900+P08238); assay: Inhibition of GA-FITC binding to N-terminal GST-tagged HSP90 (unknown origin) expressed in Escherichia coli at 100 uM after 30 mins fluorescence polarization assay relative to control
SK-BR-3 = assay: Antiproliferative activity against human SKBR3 cells after 72 hrs by MTT assay; assay type: functional, cell-based; conditions: SK-BR-3, 72 h
Method in brief: (§1)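 Cells seeded at 10000/well and left 24 h, then exposed to compounds in DMSO (200 μM down to 0.823 μM, three-fold steps) for 72 h at 37 °C. Viability was read by MTT (5 mg/mL in PBS) with formazan dissolved in DMSO, OD at 490 nm. IC50 was taken from parallel experiments as mean ± SD. Media: MCF-7 in MEM, SKBR-3 in RPMI-1640, A549 in F12K, each with 10% FCS.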

MCF7 = assay: Antiproliferative activity against human MCF7 cells after 72 hrs by MTT assay; assay type: functional, cell-based; conditions: MCF7, 72 h; method in brief: as §1
[4] = Inhibition of full length His-tagged HSP90/GST-tagged Cdc37 (unknown origin) interaction after 1 hr by HTRF assay; design: species or system Homo sapiens
Method in brief: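 Final 250 nM each of His-Hsp90 (full length) and GST-Cdc37 M in PBS with extra 400 mM KF, pH 7.4. Compound added (300 μM to 1.23 μM, three-fold steps), 1 h at 37 °C. Anti-GST-cryptate and anti-6His-XL665 added, 0.5 h at 37 °C. TR-FRET read at ex 320 nm, em 665/620 nm, ratio ×10000. No-compound and reagent-only controls included.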

A549 = assay: Antiproliferative activity against human A549 cells after 72 hrs by MTT assay; assay type: functional, cell-based; conditions: A549, 72 h; method in brief: as §1
Heat shock protein HSP90 [5] = molecular target: T1, Heat shock protein HSP90; assay: Inhibition of N-terminal GST-tagged HSP90 ATPase activity (unknown origin) expressed in Escherichia coli at 100 uM after 1 hr in presence of ATP by spectrophotometric assay relative to control
Method in brief: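 ADP Hunter Plus ADP-detection kit. Compound at 100 μM final in 15 mM HEPES, 20 mM NaCl, 1 mM EDTA, 10 mM MgCl2, 0.02% Tween20, pH 7.4. Mixed in equal volumes with Hsp90 (5 μM) and ATP (100 μM), 1 h at 37 °C. Detection reagents A and B added, 30 min at room temperature; ex 540/em 620 nm. Protein-free background; no-ligand wells set as 100% activity.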

Heat shock protein HSP90 [6] = molecular target: T1, Heat shock protein HSP90; assay: Binding affinity to N-terminal GST-tagged HSP90 (unknown origin) expressed in Escherichia coli by biolayer interferometry analysis
Homo sapiens [7] = organism: Homo sapiens; assay: Inhibition of full length His-tagged HSP90/GST-tagged Cdc37 (unknown origin) interaction at 10 uM after 1 hr by HTRF assay relative to control

Structure (SMILES) | inhibition (Homo sapiens [1]) | further results
O=C(CCC(=O)Nc1ccc(S(=O)(=O)Nc2ccccc2)cc1)Nc1ccc(S(=O)(=O)Nc2ccccc2)cc1 | 49.6% | 
COC(=O)c1cc(NCc2cc(Cl)c(OCC(N)=O)c(OC)c2)ccc1N1CCOCC1 | < 10% | 
CCOc1cc(CNc2ccc(N3CCOCC3)c(C(=O)OC)c2)cc(Cl)c1OCC(N)=O | < 10% | 
CCCOC(=O)c1ccc(Oc2c(C)oc3c(CN4CCN(CCO)CC4)c(O)ccc3c2=O)cc1 | < 10% | 
COc1ccc(NS(=O)(=O)c2ccc(NC(=O)CCC(=O)Nc3ccc(S(=O)(=O)Nc4ccc(OC)nn4)cc3)cc2)nn1 | < 10% | 
Cc1noc(NS(=O)(=O)c2ccc(NC(=O)CC(=O)Nc3ccc(S(=O)(=O)Nc4onc(C)c4C)cc3)cc2)c1C | < 10% | 
COc1ccc(C(=O)Nc2ccccc2C(=O)NCCCCO)cc1OC | 19.3% | 
Cc1cc(NS(=O)(=O)c2ccc(NC(=O)CC(=O)Nc3ccc(S(=O)(=O)Nc4cc(C)on4)cc3)cc2)no1 | 65.6 to 66% | 
COc1cccc(C(c2c(N)nc(SCC(N)=O)[nH]c2=O)c2c(N)nc(SCC(N)=O)[nH]c2=O)c1 | 14.3% | 
COc1cc(/C=C2\SC(=S)N(CCCCCCN3C(=O)/C(=C\c4ccc(O)c(OC)c4)SC3=S)C2=O)ccc1O | 17% | 
Cn1c(SCC(=O)Nc2ccc3nc(SCC(=O)c4ccc(Cl)cc4)sc3c2)nnc1-c1ccc(N)cc1 | < 10% | 
NC(=O)C1CCN(C[C@H](O)COc2ccc(OC[C@@H](O)CN3CCC(C(N)=O)CC3)cc2)CC1 | < 10% | 
O=C1NCCCC[C@H]1N[C@@H]1CC(=O)N(c2ccc(N3C(=O)C[C@@H](N[C@@H]4CCCCNC4=O)C3=O)cc2)C1=O | < 10% | 
Cc1cc(NS(=O)(=O)c2ccc(NC(=O)CCCC(=O)Nc3ccc(S(=O)(=O)Nc4cc(C)on4)cc3)cc2)no1 | 59.3% | inhibition (Homo sapiens [2]): Dose-dependent effect; inhibition (Heat shock protein HSP90 [3]): inactive; IC50 (SK-BR-3): 59.4 µM; IC50 (MCF7): 66.9 µM; IC50 [4]: 76.9 to 77 µM; IC50 (A549): 75.3 µM; inhibition (Heat shock protein HSP90 [5]): < 10%; Kd (Heat shock protein HSP90 [6]): 80.4 µM
COc1ccc(CCNc2cc(N3CCN(CCO)CC3)ccc2[N+](=O)[O-])cc1OC | 30.7% | IC50 (SK-BR-3): 84.6 µM; IC50 (MCF7): > 100 µM; IC50 [4]: 296 µM; IC50 (A549): > 100 µM
COc1ccc([C@H](CC(=O)O)NC(=O)CCc2c(C)c3ccc(O)cc3oc2=O)cc1OC | < 10% | 
Cc1ccnc(NS(=O)(=O)c2ccc(NC(=O)CCC(=O)Nc3ccc(S(=O)(=O)Nc4nccc(C)n4)cc3)cc2)n1 | < 10% | 
Cc1cc(NS(=O)(=O)c2ccc(NC(=O)c3ccc(C(=O)Nc4ccc(S(=O)(=O)Nc5cc(C)on5)cc4)cc3)cc2)no1 | inactive | 
CCOC(=O)c1cccc(NC(=O)CSc2nnc(-c3ccc(O)cc3)n2Cc2ccccc2)c1 | 14.1% | 
CC/N=C1\S[C@H](CC(=O)Nc2cccc(NC(=O)C[C@@H]3S/C(=N/CC)N(CC)C3=O)c2)C(=O)C1CC (stereo partly drawn) | < 10% | 
CC(=O)Nc1ccc(C(=O)OCCOC(=O)C2=C(C)NC(C)=C(C(=O)OCCNC(=O)c3ccccc3O)[C@H]2c2cccc([N+](=O)[O-])c2)cc1 | < 10% | 
CCOC(=O)C1=C(CSc2nc3c(cc2C#N)CN(C)CC3)OC(N)=C(C#N)C1c1ccncc1 (stereo not drawn) | < 10% | 
C=C1[C@@H](C(=O)Nc2ccc(NS(=O)(=O)c3ccc(C)cc3)cc2)[C@@H]1C(=O)Nc1ccc(NS(=O)(=O)c2ccc(C)cc2)cc1 | < 10% | 

Structure (SMILES) | inhibition (Homo sapiens [1]) | further results
O=C(CC(=O)Nc1ccc(S(=O)(=O)Nc2ccccc2)cc1)Nc1ccc(S(=O)(=O)Nc2ccccc2)cc1 | 30.4% | 
COc1ccc(-c2c(C)oc3cc(OCCN4CCN(CCO)CC4)ccc3c2=O)cc1OC | < 10% | 
CO[C@H]1/C=C\C=C(/C)C(=O)NC2=CC(=O)C(NCCN(C)C)=C(C[C@@H](C)C[C@H](OC)[C@H](O)[C@@H](C)/C=C(\C)[C@@H]1OC(N)=O)C2=O (stereo in doubt) |  | inhibition (Homo sapiens [7]): inactive
Cc1cc(NS(=O)(=O)c2ccc(NC(=O)CCCCC(=O)Nc3ccc(S(=O)(=O)Nc4cc(C)on4)cc3)cc2)no1 | 20.7% | 
O=C(CCC(=O)Nc1ccc(S(=O)(=O)Nc2ncccn2)cc1)Nc1ccc(S(=O)(=O)Nc2ncccn2)cc1 | < 10% | 
O=C(CCC(=O)Nc1ccc(S(=O)(=O)Nc2ccccn2)cc1)Nc1ccc(S(=O)(=O)Nc2ccccn2)cc1 | < 10% | 
Cc1cc(NS(=O)(=O)c2ccc(NC(=O)CCC(=O)Nc3ccc(S(=O)(=O)Nc4cc(C)on4)cc3)cc2)no1 | 69.8 to 70% | 
COc1ccccc1N(CC(=O)N/N=C/c1ccc(OCC(=O)Nc2ccccc2Cl)cc1)S(=O)(=O)c1ccc(C)cc1 | 13.6% | 
CS(=O)(=O)N(CC(=O)N/N=C/c1ccc(OCC(=O)Nc2ccc(F)cc2)cc1)c1ccc(Cl)c(Cl)c1 | < 10% | 
COc1ccc(S(=O)(=O)N(CC(=O)N/N=C/c2ccc(OCC(N)=O)cc2)c2ccccc2)cc1 | < 10% | 
O[C@H](COc1ccc(OC[C@H](O)CN2CCN(c3cccc(Cl)c3)CC2)cc1)CN1CCN(c2cccc(Cl)c2)CC1 | 47.6% | IC50 (SK-BR-3): > 100 µM; IC50 (MCF7): 89.2 µM; IC50 [4]: 128 µM; IC50 (A549): > 100 µM
NC(=O)COc1ccc(/C=N/NC(=O)[C@H]2CCCN2S(=O)(=O)c2ccc(Cl)cc2)cc1 | < 10% | 
Cc1ccnc(NS(=O)(=O)c2ccc(NC(=O)c3cccc(C(=O)Nc4ccc(S(=O)(=O)Nc5nccc(C)n5)cc4)c3)cc2)n1 | < 10% | 
CC1=C(C(=O)OCCNC(=O)c2ccc(O)cc2)[C@@H](c2cccc([N+](=O)[O-])c2)C(C(=O)OCCNC(=O)c2ccccc2O)=C(C)N1 | < 10% | 
CCOc1ccc(C(=O)C2=C(O)C(=O)N(CCOCCO)[C@@H]2c2cccc(OC)c2)cc1 | < 10% | 
CC.COc1ccc(NC(=O)C2=C(C)Nc3nc(CCCO)nn3[C@H]2c2ccc(OC)c(OC)c2)cc1 | 36.6% | inhibition (Heat shock protein HSP90 [3]): inactive; IC50 (SK-BR-3): > 100 µM; IC50 (MCF7): > 100 µM; IC50 [4]: 154 µM; IC50 (A549): > 100 µM; inhibition (Heat shock protein HSP90 [5]): 45.7%; Kd (Heat shock protein HSP90 [6]): > 100 µM
CCOC(=O)c1c(C)n(Cc2ccccc2)c2ccc(OC[C@H](O)CN3CCN(CCO)CC3)cc12 | < 10% | 
Cc1noc(NS(=O)(=O)c2ccc(NC(=O)CCC(=O)Nc3ccc(S(=O)(=O)Nc4onc(C)c4C)cc3)cc2)c1C | 48.7% | 
C[C@H](O)c1ccc(-c2ccc(CNCCCSc3nnnn3-c3ccccc3)o2)cc1 | < 10% | 
O=C(CCC(=O)Nc1ccc(S(=O)(=O)Nc2nccs2)cc1)Nc1ccc(S(=O)(=O)Nc2nccs2)cc1 | < 10% | 
Cn1nccc1NS(=O)(=O)c1ccc(NC(=O)CC(=O)Nc2ccc(S(=O)(=O)Nc3ccnn3C)cc2)cc1 | 50.9% | 
Cc1cc(C)c(NS(=O)(=O)c2ccc(NC(=O)CCCCC(=O)Nc3ccc(S(=O)(=O)Nc4c(C)cc(C)cc4C)cc3)cc2)c(C)c1 | 21.5% | 
